From ChEMBL document CHEMBL1800024, “A novel class of trans-methylpyrazoline analogs of combretastatins: synthesis and in-vitro biological testing” (Eur J Med Chem, 2011)
≈ marks a conversion by molar mass, not a printed value.

What was measured:
[1] = test system: L1210; assay: Cytotoxicity against mouse L1210 cells after 72 hrs by MTT assay; format: functional, cell-based; settings: L1210, 72 h
How it was run: (§1)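 Murine B16 melanoma and L1210 lymphoma cells in culture were exposed to compound continuously for 72 h. Viability was read by MTT assay, and IC₅₀ was derived from growth inhibition.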

[2] = test system: B16; assay: Cytotoxicity against mouse B16 cells after 72 hrs by MTT assay; format: functional, cell-based; settings: B16, 72 h; how it was run: as §1
[3] = test system: HL-60(TB); assay: Growth inhibition of human HL-60(TB) cells; format: functional
[4] = test system: MOLT-4; assay: Growth inhibition of human MOLT4 cells; format: functional
[5] = test system: NCI-H23; assay: Growth inhibition of human NCI-H23 cells; format: functional
[6] = test system: NCI-H322M; assay: Growth inhibition of human NCI-H322M cells; format: functional
[7] = test system: NCI-H522; assay: Growth inhibition of human NCI-H522 cells; format: functional
[8] = test system: HCT-116; assay: Growth inhibition of human HCT116 cells; format: functional
[9] = test system: SF-295; assay: Growth inhibition of human SF295 cells; format: functional
[10] = test system: SF-539; assay: Growth inhibition of human SF539 cells; format: functional
[11] = test system: SNB-19; assay: Growth inhibition of human SNB19 cells; format: functional
[12] = test system: U-251; assay: Growth inhibition of human U251 cells; format: functional
[13] = test system: LOX IMVI; assay: Growth inhibition of human LOXIMVI cells; format: functional
[14] = test system: Malme-3M; assay: Growth inhibition of human MALME-3M cells; format: functional
[15] = test system: SK-MEL-5; assay: Growth inhibition of human SK-MEL-5 cells; format: functional
[16] = test system: UACC-257; assay: Growth inhibition of human UACC257 cells; format: functional
[17] = test system: SK-OV-3; assay: Growth inhibition of human SKOV3 cells; format: functional
[18] = test system: CAKI-1; assay: Growth inhibition of human Caki1 cells; format: functional
[19] = test system: RXF 393; assay: Growth inhibition of human RXF393 cells; format: functional
[20] = test system: MDA-MB-231; assay: Growth inhibition of human MDA-MB-231 cells; format: functional
[21] = test system: BT-549; assay: Growth inhibition of human BT549 cells; format: functional
[22] = test system: T47D; assay: Growth inhibition of human T47D cells; format: functional; settings: read-out: pTGI
[23] = test system: MDA-MB-435; assay: Cytotoxicity against human MDA-MB-435 cells after 48 hrs by SRB assay; format: functional, cell-based; settings: MDA-MB-435, 48 h
[24] = test system: A10; assay: Induction of interphase microtubule depolymerization in rat A10 cells; format: functional, cell-based
[25] = test system: MDA-MB-435; assay: Ratio of EC50 for interphase microtubule depolymerization in rat A10 cells to IC50 for cytotoxicity against human MDA-MB-435 cells; format: functional
[26] = Aqueous solubility of the compound; format: physicochemical
How it was run: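 Maximum aqueous solubility was measured with a modified filter-plate solubility protocol.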

For `COc1cc([C@@H]2C(C)=NN(C(C)=O)[C@H]2c2ccccc2)cc(OC)c1OC` (relative stereo), the IC50 [1] was 47 µM and the IC50 [2] was greater than 100 µM.

`COc1cc([C@@H]2C(C)=NN(C(C)=O)[C@H]2c2ccc(C)cc2)cc(OC)c1OC` (relative stereo) showed an IC50 [1] of 6 µM and an IC50 [2] of 45.5 µM.

With `COc1cc([C@@H]2C(C)=NN(C(C)=O)[C@H]2c2ccc(Cl)cc2)cc(OC)c1OC` (relative stereo) the IC50 [1] was greater than 100 µM and the IC50 [2] was greater than 100 µM.

With `COc1cc([C@@H]2C(C)=NN(C(C)=O)[C@H]2c2ccc(Br)cc2)cc(OC)c1OC` (relative stereo) the IC50 [1] was 33 µM and the IC50 [2] was greater than 100 µM.

In the case of `COc1cc([C@@H]2C(C)=NN(C(C)=O)[C@H]2c2ccc([N+](=O)[O-])cc2)cc(OC)c1OC` (relative stereo), the IC50 [1] is reported as greater than 100 µM and the IC50 [2] is reported as greater than 100 µM.

`COc1ccc([C@H]2[C@H](c3cc(OC)c(OC)c(OC)c3)C(C)=NN2C(C)=O)cc1` (relative stereo) gave an IC50 [1] of 8.4 µM and an IC50 [2] of 95 µM.

With `COc1cc([C@@H]2C(C)=NN(C(C)=O)[C@H]2c2cccc([N+](=O)[O-])c2)cc(OC)c1OC` (relative stereo) the IC50 [1] was greater than 100 µM and the IC50 [2] was greater than 100 µM.

For `COc1cc([C@@H]2C(C)=NN(C(C)=O)[C@H]2c2ccc(Cl)c(Cl)c2)cc(OC)c1OC` (relative stereo), the IC50 [1] was 36 µM and the IC50 [2] was greater than 100 µM.

For `COc1ccc([C@H]2[C@H](c3cc(OC)c(OC)c(OC)c3)C(C)=NN2C(C)=O)cc1OC` (relative stereo), the IC50 [1] was 34 µM and the IC50 [2] was greater than 100 µM.

In the case of `COc1ccc([C@H]2[C@H](c3cc(OC)c(OC)c(OC)c3)C(C)=NN2C(C)=O)cc1O` (relative stereo), the IC50 [1] is reported as 3.3 µM, the IC50 [2] is reported as 6.8 µM and the GI50 [3] is reported as 1.78 µM. The TGI ([3]; read-out: pTGI (converted)) was 7.76 µM, the GI50 [4] was 5.75 µM and the TGI ([4]; read-out: pTGI) was greater than 100 µM. For the same compound, the GI50 [5] was 3.72 µM, the TGI ([5]; read-out: pTGI) was greater than 100 µM and the GI50 [6] was 4.27 µM. It also gave a TGI ([6]; read-out: pTGI (converted)) of 51.3 µM, a GI50 [7] of 0.372 µM and a TGI ([7]; read-out: pTGI (converted)) of 11.7 µM. The GI50 [8] was 3.02 µM, the TGI ([8]; read-out: pTGI (converted)) was 34.7 µM and the GI50 [9] was 2.57 µM. It also gave a TGI ([9]; read-out: pTGI) greater than 100 µM, a GI50 [10] of 0.741 µM and a TGI ([10]; read-out: pTGI (converted)) of 4.37 µM. It also gave a GI50 [11] of 4.37 µM, a TGI ([11]; read-out: pTGI) greater than 100 µM and a GI50 [12] of 3.24 µM. The TGI ([12]; read-out: pTGI) was greater than 100 µM, the GI50 [13] was 2.24 µM and the TGI ([13]; read-out: pTGI) was greater than 100 µM. For the same compound, the GI50 [14] was 0.891 µM, the TGI ([14]; read-out: pTGI) was greater than 100 µM and the GI50 [15] was 1.17 µM. It also gave a TGI ([15]; read-out: pTGI (converted)) of 14.1 µM, a GI50 [16] greater than 100 µM and a TGI ([16]; read-out: pTGI) greater than 100 µM. For the same compound, the GI50 [17] was 2.19 µM, the TGI ([17]; read-out: pTGI (converted)) was 9.55 µM and the GI50 [18] was 5.37 µM. It also gave a TGI ([18]; read-out: pTGI) greater than 100 µM, a GI50 [19] of 3.09 µM and a TGI ([19]; read-out: pTGI) greater than 100 µM. For the same compound, the GI50 [20] was 4.07 µM, the TGI ([20]; read-out: pTGI) was greater than 100 µM and the GI50 [21] was 1.45 µM. It also gave a TGI ([21]; read-out: pTGI) greater than 100 µM, a TGI [22] greater than 100 µM and an IC50 [23] of 0.9 µM. For the same compound, the EC50 [24] was 4.1 µM, the Ratio [25] was 4.5 and the solubility [26] was 372 µM (≈ 154 µg/mL).

`COc1ccc([C@H]2[C@H](c3cc(OC)c(OC)c(OC)c3)C(C)=NN2C(C)=O)cc1[N+](=O)[O-]` (relative stereo) showed an IC50 [1] of 32.5 µM and an IC50 [2] greater than 100 µM.

In the case of `COc1ccc(OC)c([C@H]2[C@H](c3cc(OC)c(OC)c(OC)c3)C(C)=NN2C(C)=O)c1` (relative stereo), the IC50 [1] is reported as greater than 100 µM and the IC50 [2] is reported as greater than 100 µM.

Work on `COc1cc([C@@H]2C(C)=NN(C(C)=O)[C@H]2c2cc(OC)c(OC)c(OC)c2)cc(OC)c1OC` (relative stereo) yielded an IC50 [1] greater than 100 µM and an IC50 [2] greater than 100 µM.

In the case of `COc1ccc(/C=C\c2cc(OC)c(OC)c(OC)c2)cc1O` [COMBRETASTATIN A4], the IC50 [1] is reported as 0.003 µM and the IC50 [2] is reported as 0.002 µM.
